The values below come from ChEMBL document CHEMBL1828603, “Synthesis, antimicrobial activity and possible mechanism of action of 9-bromo-substituted indolizinoquinoline-5,12-dione derivatives” (2011).

Assay [1] deals with Enterococcus faecalis. Nature of the assay: Antimicrobial activity against Enterococcus faecalis ATCC 29212 by broth microdilution method. Format: functional. Summed up: (§1)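 Two-fold broth microdilution in Mueller-Hinton broth. Compound in DMSO added to bacterial culture at 5 × 10^5 cells/ml, starting at 64 µg/ml, then serially doubled down. Incubated at 37 °C overnight and read as OD600. MIC taken as the minimum inhibitory concentration, obtained in at least two independent experiments.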

Assay [2] has as its system Streptococcus. In words: Antimicrobial activity against hemolytic Streptococcus Group B CMCC 32210 by broth microdilution method. Format: functional. The gist of the method: as §1
The subject of assay [3] is Pseudomonas aeruginosa. In words: Antimicrobial activity against Pseudomonas aeruginosa ATCC 27853 by broth microdilution method. Format: functional. The gist of the method: as §1
Assay [4] has as its system Staphylococcus aureus. Nature of the assay: Ratio of MIC for vancomycin to compound for methicillin-resistant Staphylococcus aureus ATCC 43300 by broth microdilution method. Format: functional.
The test system of assay [5] is Staphylococcus aureus. In words: Antimicrobial activity against methicillin-resistant Staphylococcus aureus ATCC 43300 by broth microdilution method. Format: functional. Summed up: (§2)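 Two-fold serial dilution in Mueller-Hinton broth, starting at 64 µg/ml. Compound was added as a DMSO solution to bacterial culture at 5 × 10^5 cells/ml, then double-diluted. Plates were incubated overnight at 37 °C and OD600 was read. MIC was taken from at least two independent experiments.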

The test system of assay [6] is Escherichia coli. Nature of the assay: Antimicrobial activity against Escherichia coli ATCC 25922 by broth microdilution method. Format: functional. The gist of the method: as §1
Assay [7] has as its system Candida albicans. In words: Antifungal activity against Candida albicans ATCC 10231 by broth microdilution method. Format: functional.
For assay [8], the system named is Staphylococcus epidermidis. Nature of the assay: Antimicrobial activity against Staphylococcus epidermidis ATCC 12228 by broth microdilution method. Format: functional. The gist of the method: as §1
For assay [9], the system named is Staphylococcus aureus. In words: Antimicrobial activity against Staphylococcus aureus ATCC 25923 by broth microdilution method. Format: functional. Summed up:
as §1

Assay [10] has as its system Salmonella enterica subsp. enterica serovar Paratyphi B. In words: Antimicrobial activity against Salmonella paratyphi B CMCC 50094 by broth microdilution method. Format: functional. The gist of the method: as §2
Assay [11] deals with Staphylococcus aureus. In words: Inhibition of Staphylococcus aureus topoisomerase 4-mediated relaxation of supercoiled pBR322 DNA at 1 uM after 30 mins by agarose gel electrophoretic analysis. Summed up:
(§3)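 Relaxation assay with 1 U Topo IV and 0.5 µg supercoiled pBR322 DNA in HEPES–KOH pH 7.6 buffer (potassium glutamate, magnesium acetate, DTT, 1 mM ATP, BSA), 37 °C for 30 min. Stopped with chloroform/iso-amyl alcohol (24:1), then run on 1% agarose gel in TAE at 5 V/cm.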

Assay [12] relates to Salmonella enterica subsp. enterica serovar Paratyphi B. Nature of the assay: Antimicrobial activity against Salmonella paratyphi B CMCC 50094 by two fold microdilution method. Format: functional. The gist of the method: as §2
Assay [13] relates to Escherichia coli. Nature of the assay: Inhibition of Escherichia coli topoisomerase 4 assessed as decatenation of kDNA at 25 uM after 30 mins by electrophoresis. The gist of the method:
(§4)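 Decatenation assay with 1 U Topo IV and 200 ng catenated kDNA in HEPES–KOH pH 7.6 buffer (potassium glutamate, magnesium acetate, DTT, 1 mM ATP, BSA), 37 °C for 30 min. Stopped with chloroform/iso-amyl alcohol (24:1), then run on 1% agarose gel in TAE at 10 V/cm.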

Assay [14] deals with Staphylococcus aureus. In words: Antimicrobial activity against methicillin-resistant Staphylococcus aureus isolate 80754 by broth microdilution method. Format: functional. The gist of the method:
(§5)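 MRSA clinical isolates from Guangzhou Liuhuaqiao Hospital, China. Tested by two-fold broth dilution in Mueller-Hinton broth from a top concentration of 64 µg/ml. Compound in DMSO was added to culture at 5 × 10^5 cells/ml and serially halved. Plates were incubated at 37 °C overnight with OD600 read-out. MIC came from ≥2 independent experiments.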

The test system of assay [15] is Escherichia coli. Nature of the assay: Inhibition of Escherichia coli topoisomerase 4-mediated relaxation of supercoiled pBR322 DNA at 125 uM after 30 mins by agarose gel electrophoretic analysis. Summed up: as §3
The test system of assay [16] is Staphylococcus aureus. Nature of the assay: Antimicrobial activity against methicillin-resistant Staphylococcus aureus isolate 071429 by broth microdilution method. Format: functional. The gist of the method:
as §5

Assay [17] concerns Staphylococcus aureus. Nature of the assay: Antimicrobial activity against methicillin-resistant Staphylococcus aureus isolate 071410 by broth microdilution method. Format: functional. The gist of the method:
as §5

For assay [18], the system named is Staphylococcus aureus. In words: Antimicrobial activity against methicillin-resistant Staphylococcus aureus isolate 82896 by broth microdilution method. Format: functional. The gist of the method: as §5
The subject of assay [19] is Staphylococcus aureus. In words: Inhibition of Staphylococcus aureus topoisomerase 4 assessed as decatenation of kDNA at 125 uM after 30 mins by electrophoresis. The gist of the method: as §4
Assay [20] relates to Staphylococcus epidermidis. In words: Antimicrobial activity against Staphylococcus epidermidis ATCC 12228 by two fold microdilution method. Format: functional. Summed up: as §1
In assay [21] the test system is Streptococcus. In words: Antimicrobial activity against hemolytic Streptococcus Group B CMCC 32210 by two fold microdilution method. Format: functional. The gist of the method: as §1
In assay [22] the test system is Staphylococcus aureus. In words: Antimicrobial activity against methicillin-resistant Staphylococcus aureus isolate 72754 by broth microdilution method. Format: functional. The gist of the method: as §5
Assay [23] has as its system Staphylococcus aureus. Nature of the assay: Antimicrobial activity against methicillin-resistant Staphylococcus aureus isolate 83160 by broth microdilution method. Format: functional. Summed up:
as §5

Assay [24] relates to Staphylococcus aureus. In words: Antimicrobial activity against methicillin-resistant Staphylococcus aureus isolate 0441 by broth microdilution method. Format: functional. Summed up:
as §5

Assay [25] has as its system Staphylococcus aureus. In words: Inhibition of Staphylococcus aureus topoisomerase 4-mediated relaxation of supercoiled pBR322 DNA at 25 uM after 30 mins by agarose gel electrophoretic analysis. The gist of the method: as §3
For assay [26], the system named is Escherichia coli. In words: Inhibition of Escherichia coli DNA gyrase supercoiling activity using pHOT1 DNA as substrate at 100 uM after 60 mins by agarose gel electrophoretic analysis. The gist of the method:
(§6)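 Supercoiling assay with 1 U DNA gyrase (E. coli or S. aureus) and 0.5 µg relaxed pHOT1 DNA in Tris–HCl pH 7.5 buffer (KCl, MgCl2, DTT, spermidine, 1 mM ATP, glycerol, BSA), ± compound, 37 °C for 60 min. Stopped with proteinase K, run on 1% agarose in TAE at 3 V/cm, stained with Gel Red and imaged under UV.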

The test system of assay [27] is Staphylococcus aureus. Nature of the assay: Antimicrobial activity against Staphylococcus aureus ATCC 25923 by two fold microdilution method. Format: functional. Summed up: as §2
In assay [28] the test system is Staphylococcus aureus. Nature of the assay: Antimicrobial activity against methicillin-resistant Staphylococcus aureus isolate 82731 by broth microdilution method. Format: functional. The gist of the method: as §5
The test system of assay [29] is Staphylococcus aureus. In words: Antimicrobial activity against methicillin-resistant Staphylococcus aureus isolate 7365 by broth microdilution method. Format: functional. Summed up: as §5
Assay [30] concerns Pseudomonas aeruginosa. In words: Antimicrobial activity against Pseudomonas aeruginosa ATCC 27853 by two fold microdilution method. Format: functional. The gist of the method: as §1
For assay [31], the system named is Escherichia coli. Nature of the assay: Antimicrobial activity against Escherichia coli ATCC 25922 by two fold microdilution method. Format: functional. The gist of the method:
as §1

Assay [32] concerns Candida albicans. In words: Antifungal activity against Candida albicans ATCC 10231 by two fold microdilution method. Format: functional.
The subject of assay [33] is Staphylococcus aureus. Nature of the assay: Antimicrobial activity against methicillin-resistant Staphylococcus aureus isolate 82924 by broth microdilution method. Format: functional. The gist of the method:
as §5

Assay [34] concerns Escherichia coli. In words: Inhibition of Escherichia coli DNA gyrase supercoiling activity using pHOT1 DNA as substrate at 1 uM after 60 mins by agarose gel electrophoretic analysis. Summed up: as §6
For assay [35], the system named is Enterococcus faecalis. Nature of the assay: Antimicrobial activity against Enterococcus faecalis ATCC 29212 by two fold microdilution method. Format: functional. Summed up:
as §1

For assay [36], the system named is Staphylococcus aureus. Nature of the assay: Antimicrobial activity against methicillin-resistant Staphylococcus aureus ATCC 43300 by two fold microdilution method. Format: functional. The gist of the method: as §2
For assay [37], the target named is DNA gyrase (Staphylococcus aureus) (UniProt P0A0K8+P20831). In words: Inhibition of Staphylococcus aureus DNA gyrase supercoiling activity using pHOT1 DNA as substrate at 125 uM after 60 mins by agarose gel electrophoretic analysis. Format: protein-complex assay. Summed up: as §6
Sequence of DNA gyrase (Staphylococcus aureus) (P0A0K8 2-644 limits assumed): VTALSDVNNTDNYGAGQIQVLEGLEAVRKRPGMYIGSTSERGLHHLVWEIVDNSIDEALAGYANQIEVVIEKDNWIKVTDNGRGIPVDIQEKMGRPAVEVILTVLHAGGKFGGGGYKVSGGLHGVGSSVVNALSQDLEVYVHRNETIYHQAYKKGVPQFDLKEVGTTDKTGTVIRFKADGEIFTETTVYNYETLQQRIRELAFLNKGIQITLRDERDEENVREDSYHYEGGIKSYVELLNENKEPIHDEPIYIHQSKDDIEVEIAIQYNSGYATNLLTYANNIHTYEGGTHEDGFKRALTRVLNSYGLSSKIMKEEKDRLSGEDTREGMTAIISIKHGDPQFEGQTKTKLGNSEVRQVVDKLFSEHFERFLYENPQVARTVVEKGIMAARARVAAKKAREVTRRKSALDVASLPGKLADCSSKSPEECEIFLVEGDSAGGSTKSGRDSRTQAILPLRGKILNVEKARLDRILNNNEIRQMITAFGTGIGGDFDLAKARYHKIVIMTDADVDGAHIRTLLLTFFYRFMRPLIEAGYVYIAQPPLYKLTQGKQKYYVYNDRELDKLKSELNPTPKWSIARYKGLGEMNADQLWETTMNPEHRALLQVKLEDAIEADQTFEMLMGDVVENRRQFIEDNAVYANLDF
Sequence of DNA gyrase (Staphylococcus aureus) (P20831 whole entry partner): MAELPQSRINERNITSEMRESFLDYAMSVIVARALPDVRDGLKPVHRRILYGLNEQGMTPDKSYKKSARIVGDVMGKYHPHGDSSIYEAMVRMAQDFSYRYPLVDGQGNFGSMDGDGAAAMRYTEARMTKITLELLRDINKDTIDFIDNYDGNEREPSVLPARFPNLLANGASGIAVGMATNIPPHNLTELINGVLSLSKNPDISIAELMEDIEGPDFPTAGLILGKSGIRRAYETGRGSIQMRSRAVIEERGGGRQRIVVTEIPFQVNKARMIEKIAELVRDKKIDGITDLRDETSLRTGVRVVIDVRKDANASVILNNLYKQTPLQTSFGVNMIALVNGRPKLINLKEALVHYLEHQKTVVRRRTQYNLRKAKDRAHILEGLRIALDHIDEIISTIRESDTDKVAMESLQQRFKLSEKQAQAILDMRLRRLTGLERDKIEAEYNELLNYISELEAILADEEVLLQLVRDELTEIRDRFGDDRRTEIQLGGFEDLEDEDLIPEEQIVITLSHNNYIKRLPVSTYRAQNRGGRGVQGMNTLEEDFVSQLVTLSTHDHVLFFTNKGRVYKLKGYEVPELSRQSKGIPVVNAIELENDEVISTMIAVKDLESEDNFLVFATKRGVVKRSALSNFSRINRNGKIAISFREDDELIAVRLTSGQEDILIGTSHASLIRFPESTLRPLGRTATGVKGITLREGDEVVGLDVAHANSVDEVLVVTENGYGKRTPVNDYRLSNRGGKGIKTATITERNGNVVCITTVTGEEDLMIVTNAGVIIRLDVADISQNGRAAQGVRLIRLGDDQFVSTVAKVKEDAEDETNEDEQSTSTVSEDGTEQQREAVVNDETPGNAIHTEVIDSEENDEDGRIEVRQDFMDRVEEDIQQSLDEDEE
For assay [38], the system named is Staphylococcus aureus. Nature of the assay: Antimicrobial activity against methicillin-resistant Staphylococcus aureus isolate 071843 by broth microdilution method. Format: functional. The gist of the method: as §5
The subject of assay [39] is Escherichia coli. Particulars: 1 to 125 uM.

Converted amounts (≈) assume the structure as drawn. The source made the active and inactive calls. The calls are words filed in the database; no cut-off is given here. A value given as a limit tells only on which side of the number the result lay.

Turning to `O=C1c2cccnc2C(=O)c2c1c(C(=O)OCCF)c1ccc(Br)cn21`, the minimum inhibitory concentration (MIC) in [1] is 0.016 µg/mL (≈ 0.0384 µM); in assay [2], 0.031 µg/mL (≈ 0.0743 µM); in assay [3], above 64 µg/mL; in assay [5], 0.063 µg/mL (≈ 0.151 µM); in assay [6], above 64 µg/mL; in assay [7] it was above 64 µg/mL. Further, the MIC in assay [8] is 0.016 µg/mL (≈ 0.0384 µM); in assay [9], 0.031 µg/mL (≈ 0.0743 µM); in [10], above 64 µg/mL. The Ratio in assay [4] came out at 16.

With `CCOC(=O)c1c2c(n3cc(Br)ccc13)C(=O)c1ncccc1C2=O`, the inhibition result in assay [11], in assay [13] and in assay [25] was “Active” each time. Further, the MIC in assay [12] was 64 µg/mL (≈ 160 µM); in assay [14] it was 0.063 µg/mL (≈ 0.158 µM); in assay [16] it was 0.016 µg/mL (≈ 0.0401 µM); in [17], 0.032 µg/mL (≈ 0.0802 µM); in assay [18] it was 0.032 µg/mL (≈ 0.0802 µM); in [20], 0.063 µg/mL (≈ 0.158 µM). For the same compound, the MIC worked out at 0.031 µg/mL (≈ 0.0777 µM) in [21]; 0.016 µg/mL (≈ 0.0401 µM) in [22]; 0.016 µg/mL (≈ 0.0401 µM) in assay [23]; 0.032 µg/mL (≈ 0.0802 µM) in [24]; 0.063 µg/mL (≈ 0.158 µM) in assay [27]; 0.016 µg/mL (≈ 0.0401 µM) in [28]. In addition, the MIC in assay [29] is 0.063 µg/mL (≈ 0.158 µM); in assay [30], above 64 µg/mL; in assay [31] it was above 64 µg/mL; in assay [32], above 64 µg/mL; in [33] it was 0.032 µg/mL (≈ 0.0802 µM); in [35], 0.016 µg/mL (≈ 0.0401 µM). Further, the values for the MIC in assay [36] and in [38] were 0.063 µg/mL (≈ 0.158 µM) and 0.016 µg/mL (≈ 0.0401 µM), respectively. The inhibition entry in assay [15] and in assay [37] was “inactive” in each case. Also, the Ratio in [4] was determined as 16. The inhibition in assay [19] was determined as 84%; in [26] it was 98%; in assay [34], 78%.

Take `O=C1c2cccnc2C(=O)c2c1c(C(=O)OCC(F)(F)F)c1ccc(Br)cn21`: the MIC in [1] was 0.016 µg/mL (≈ 0.0353 µM); in assay [2], 0.031 µg/mL (≈ 0.0684 µM); in assay [3], above 64 µg/mL; in [5], 0.031 µg/mL (≈ 0.0684 µM); in assay [6], above 64 µg/mL; in assay [7], above 64 µg/mL. The values for the MIC in [8], in assay [9] and in assay [10] were 0.016 µg/mL (≈ 0.0353 µM), 0.031 µg/mL (≈ 0.0684 µM) and above 64 µg/mL, respectively. Moreover, the Ratio in assay [4] is 32.

Consider `O=C(O)c1cn(C2CC2)c2cc(N3CCNCC3)c(F)cc2c1=O`, for which the inhibition result in assay [11], in assay [13] and in assay [39] was “Active” each time. Also, the inhibition entry in assay [37] is “inactive”.
